Results reported in ChEMBL document CHEMBL4359878, “Discovery of 4-piperazinyl-2-aminopyrimidine derivatives as dual inhibitors of JAK2 and FLT3” (Eur J Med Chem, 2019).

Legend:
[1] = target: T1, Tyrosine-protein kinase JAK2 (Homo sapiens, UniProt O60674); experiment: Inhibition of N-terminal His-tagged human JAK2 catalytic domain (826 to 1132 resiudes) expressed in baculovirus expression system at 100 nM using FAM-labeled peptide as substrate preincubated for 10 mins followed by substrate addition measured after 1 hr in presence of ATP by mobility shift assay relative to control
How it was run: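 Single-concentration (100 nM) percent inhibition in the mobility-shift JAK2 assay. Enzyme was preincubated with compound for 10 min at room temperature in HEPES pH 7.5/Brij-35 buffer. FAM-peptide and ATP were then added and the reaction run for 1 h at 28 °C before EDTA stop. Inhibition = (max−conversion)/(max−min)×100. Each compound was tested at least twice and the values averaged.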

HEL [2] = experiment: Antiproliferative activity against human HEL cells assessed as growth inhibition after 72 hrs by CCK-8 assay; format: functional
How it was run: (§1)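 CCK-8 viability readout. Cells were cultured in RPMI 1640 with 10% FBS and 1% penicillin/streptomycin and seeded at 3000 (HEL), 5000 (MV4-11) or 3000 (HL60) cells/well. Increasing compound concentrations were applied for 72 h, then CCK-8 was added for a further 3 h and absorbance read at 450 nm. Inhibition = (1−A_sample/A_control)×100, normalized to DMSO controls. Value is the mean of three independent measurements, obtained by curve fitting.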

MV4-11 = experiment: Antiproliferative activity against human MV4-11 cells assessed as growth inhibition after 72 hrs by CCK-8 assay; format: functional; conditions: MV4-11, 72 h; how it was run: as §1
HL-60 = experiment: Antiproliferative activity against human HL60 cells assessed as growth inhibition after 72 hrs by CCK-8 assay; format: functional; conditions: HL-60, 72 h; how it was run: as §1
HEL [3] = experiment: Induction of cell cycle arrest in human HEL cells assessed as accumulation at G1 phase at 0.33 uM after 72 hrs by propidium iodide-staining based flow cytometry (reference value: 43.12%); format: functional
How it was run: (§2)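 Subconfluent HEL cells were treated for 72 h at 0.33, 1.0, 3.0 or 9.0 μM, with untreated cells as control. Cultures were pulsed with 10 μM BrdU for 30 min at 37 °C before harvest, then PBS-washed, fixed in 70% ethanol and denatured in 2 M HCl. After neutralization, cells were stained with fluorescein anti-BrdU antibody and propidium iodide. DNA content was measured by flow cytometry with 488 nm excitation.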

HEL [4] = experiment: Induction of cell cycle arrest in human HEL cells assessed as accumulation at S phase at 1 uM after 72 hrs by propidium iodide-staining based flow cytometry (reference value: 41.47%); format: functional; how it was run: as §2
HEL [5] = experiment: Induction of cell cycle arrest in human HEL cells assessed as accumulation at G2 phase at 1 uM after 72 hrs by propidium iodide-staining based flow cytometry (reference value: 15.10%); format: functional; how it was run: as §2
HEL [6] = experiment: Induction of cell cycle arrest in human HEL cells assessed as accumulation at G1 phase at 3 uM after 72 hrs by propidium iodide-staining based flow cytometry (reference value: 43.12%); format: functional; how it was run: as §2
HEL [7] = experiment: Induction of cell cycle arrest in human HEL cells assessed as accumulation at S phase at 3 uM after 72 hrs by propidium iodide-staining based flow cytometry (reference value: 41.47%); format: functional; how it was run: as §2
HEL [8] = experiment: Induction of cell cycle arrest in human HEL cells assessed as accumulation at G2 phase at 3 uM after 72 hrs by propidium iodide-staining based flow cytometry (reference value: 15.10%); format: functional; how it was run: as §2
HEL [9] = experiment: Induction of cell cycle arrest in human HEL cells assessed as accumulation at G1 phase at 9 uM after 72 hrs by propidium iodide-staining based flow cytometry (reference value: 43.12%); format: functional; how it was run: as §2
HEL [10] = experiment: Induction of cell cycle arrest in human HEL cells assessed as accumulation at S phase at 9 uM after 72 hrs by propidium iodide-staining based flow cytometry (reference value: 41.47%); format: functional; how it was run: as §2
HEL [11] = experiment: Induction of cell cycle arrest in human HEL cells assessed as accumulation of cells at G1/S phase after 72 hrs by propidium iodide-staining based flow cytometry; format: functional; how it was run: as §2
HEL [12] = experiment: Induction of apoptosis in human HEL cells after 72 hrs by FITC-annexin V/propidium iodide-double staining based flow cytometry; format: functional, cell-based
HEL [13] = experiment: Induction of apoptosis in human HEL cells assessed as viable cells at 0.33 uM after 72 hrs by FITC-annexin V/propidium iodide-double staining based flow cytometry (reference value: 93.77%); format: functional; conditions: read-out: Activity
HEL [14] = experiment: Induction of apoptosis in human HEL cells assessed as early apoptotic cells at 0.33 uM after 72 hrs by FITC-annexin V/propidium iodide-double staining based flow cytometry (reference value: 2.23%); format: functional
HEL [15] = experiment: Induction of apoptosis in human HEL cells assessed as late apoptotic cells at 0.33 uM after 72 hrs by FITC-annexin V/propidium iodide-double staining based flow cytometry (reference value: 1.63%); format: functional
HEL [16] = experiment: Induction of apoptosis in human HEL cells assessed as necrotic cells at 0.33 uM after 72 hrs by FITC-annexin V/propidium iodide-double staining based flow cytometry (reference value: 2.40%); format: functional
HEL [17] = experiment: Induction of apoptosis in human HEL cells assessed as late apoptotic cells at 1 uM after 72 hrs by FITC-annexin V/propidium iodide-double staining based flow cytometry (reference value: 1.63%); format: functional
HEL [18] = experiment: Induction of apoptosis in human HEL cells assessed as necrotic cells at 1 uM after 72 hrs by FITC-annexin V/propidium iodide-double staining based flow cytometry (reference value: 2.40%); format: functional
HEL [19] = experiment: Induction of apoptosis in human HEL cells assessed as viable cells at 3 uM after 72 hrs by FITC-annexin V/propidium iodide-double staining based flow cytometry (reference value: 93.77%); format: functional; conditions: read-out: Activity
HEL [20] = experiment: Induction of apoptosis in human HEL cells assessed as late apoptotic cells at 3 uM after 72 hrs by FITC-annexin V/propidium iodide-double staining based flow cytometry (reference value: 1.63%); format: functional
HEL [21] = experiment: Induction of apoptosis in human HEL cells assessed as viable cells at 9 uM after 72 hrs by FITC-annexin V/propidium iodide-double staining based flow cytometry (reference value: 93.77%); format: functional; conditions: read-out: Activity
HEL [22] = experiment: Induction of apoptosis in human HEL cells assessed as late apoptotic cells at 9 uM after 72 hrs by FITC-annexin V/propidium iodide-double staining based flow cytometry (reference value: 1.63%); format: functional
HEL [23] = experiment: Induction of apoptosis in human HEL cells assessed as necrotic cells at 9 uM after 72 hrs by FITC-annexin V/propidium iodide-double staining based flow cytometry (reference value: 2.40%); format: functional
[24] = target: T1, Tyrosine-protein kinase JAK2; experiment: Inhibition of N-terminal His-tagged human JAK2 catalytic domain (826 to 1132 resiudes) expressed in baculovirus expression system using FAM-labeled peptide as substrate preincubated for 10 mins followed by substrate addition measured after 1 hr in presence of ATP by mobility shift assay
How it was run: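 Caliper mobility-shift assay with recombinant kinase in 50 mM HEPES pH 7.5, 0.0015% Brij-35. Compound was diluted from DMSO and preincubated with enzyme for 10 min at room temperature. FAM-labeled peptide plus ATP was then added and the reaction run for 1 h at 28 °C. It was stopped with an EDTA (50 mM) buffer. Conversion gave percent inhibition relative to max/min controls, and IC50 came from a four-parameter Hill fit. Duplicate wells were used.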

T1 sequence (O60674 whole entry, the tested form may be a part): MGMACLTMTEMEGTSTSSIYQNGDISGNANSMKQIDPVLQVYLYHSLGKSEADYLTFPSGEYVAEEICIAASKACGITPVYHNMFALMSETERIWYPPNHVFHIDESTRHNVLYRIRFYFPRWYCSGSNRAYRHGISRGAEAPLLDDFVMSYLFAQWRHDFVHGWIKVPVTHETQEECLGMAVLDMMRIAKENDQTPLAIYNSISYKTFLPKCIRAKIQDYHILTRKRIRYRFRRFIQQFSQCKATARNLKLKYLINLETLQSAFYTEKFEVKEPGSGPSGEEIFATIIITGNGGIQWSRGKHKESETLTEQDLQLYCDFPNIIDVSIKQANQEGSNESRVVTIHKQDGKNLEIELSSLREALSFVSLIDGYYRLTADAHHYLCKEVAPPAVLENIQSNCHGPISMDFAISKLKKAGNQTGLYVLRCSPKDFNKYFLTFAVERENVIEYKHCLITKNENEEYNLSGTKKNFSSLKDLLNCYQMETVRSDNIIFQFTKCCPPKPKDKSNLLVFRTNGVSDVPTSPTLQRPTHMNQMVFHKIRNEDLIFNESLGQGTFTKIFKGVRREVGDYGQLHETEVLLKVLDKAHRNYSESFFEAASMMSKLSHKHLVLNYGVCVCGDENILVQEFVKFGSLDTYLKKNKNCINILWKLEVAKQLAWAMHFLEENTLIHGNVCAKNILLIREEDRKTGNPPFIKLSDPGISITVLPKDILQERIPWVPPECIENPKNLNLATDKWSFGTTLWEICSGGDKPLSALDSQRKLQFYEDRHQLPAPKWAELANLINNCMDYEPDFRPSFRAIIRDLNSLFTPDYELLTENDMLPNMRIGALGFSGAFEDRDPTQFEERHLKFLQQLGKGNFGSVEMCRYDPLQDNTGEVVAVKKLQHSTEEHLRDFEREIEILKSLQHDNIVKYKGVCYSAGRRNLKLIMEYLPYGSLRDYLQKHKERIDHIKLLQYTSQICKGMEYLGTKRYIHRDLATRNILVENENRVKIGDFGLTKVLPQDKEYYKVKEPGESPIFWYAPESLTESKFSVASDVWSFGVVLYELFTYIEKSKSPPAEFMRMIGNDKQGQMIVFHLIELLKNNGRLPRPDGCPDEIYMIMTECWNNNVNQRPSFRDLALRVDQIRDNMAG

## CC(=O)c1ccc(NC(=O)N2CCN(c3ccnc(Nc4ccc(N5CCOCC5)cc4)n3)CC2)cc1
[1]
  inhibition: 86.7%
HEL [2]
  GI50: 4.3 µM
MV4-11
  GI50: 11 µM
HL-60
  GI50: 16.5 µM
HEL [3]
  Activity: 54.07%
HEL [4]
  Activity: 31.59%
HEL [5]
  Activity: 6.97%
HEL [6]
  Activity: 71.85%
HEL [7]
  Activity: 22.24%
HEL [8]
  Activity: 5.91%
HEL [9]
  Activity: 78.05%
HEL [10]
  Activity: 19.26%
HEL [11]
  Activity: Dose-dependent effect
HEL [12]
  Activity: Dose-dependent effect
HEL [13]
  viability at 0.33 µM: 88.3%
HEL [14]
  Activity: 4.07%
HEL [15]
  Activity: 4.3%
HEL [16]
  Activity: 3.3%
HEL [17]
  Activity: 22.4%
HEL [18]
  Activity: 12.73%
HEL [19]
  viability at 3 µM: 22.6%
HEL [20]
  Activity: 33.6%
HEL [21]
  viability at 9 µM: 24.3%
HEL [22]
  Activity: 30.4%
HEL [23]
  Activity: 9.77%
[24]
  IC50: 0.027 µM
